Test results published in article PMC7271564 (Haematologica, 2019).
Entries after “also recorded” stand apart in the source; their conditions may differ. Each block holds one compound with its values, some of them ahead of it.

Columns and labels:
[1] = system: monocytes (CD14+); experiment: HTFC drug sensitivity assay, monocytes; format: cell-based, human; settings: for response of monocytes, in words: mean of 16 samples (3 healthy, 3 AML, 10 MM), Cohort I
Method in brief: (§1)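 Three healthy PB samples were screened ex vivo with 71 compounds at 5 concentrations in 384-well plates. The assay was a no-wash multiplexed flow cytometry run on an iQue Screener PLUS. Six subsets were gated by surface antigen: CD19+, CD56+, CD3+CD4+, CD3+CD8+, CD3+CD56+ and CD14+. Cell counts per subset gave dose–response curves, and DSS was derived from these.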

[2] = system: CD138+CD38- plasma cells; experiment: HTFC drug sensitivity assay, plasma cell subset; format: cell-based, human; settings: CD138+CD38- plasma cells compared to CD138+CD38+ or other cells, MM samples
Method in brief: (§2)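 Cohort I comprised 16 samples: 3 healthy PB, 3 AML and 10 MM. Samples were tested in 96-well plates against six compounds by no-wash high-throughput flow cytometry (iQue Screener PLUS). Two antibody panels defined up to ten subsets, including CD138+CD38± plasma cells and CD34+CD38± progenitors. Per-population cell counts gave dose–response curves, from which DSS and IC50 were derived. Results were shown as mean±SEM per disease group.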

[3] = system: T-cell subsets (CD3+); experiment: HTFC drug sensitivity assay, T-cell subsets; format: cell-based, human
Method in brief: as §2

[4] = system: T-cell malignancies (primary samples); experiment: CellTiter-Glo viability assay; format: cell-based, human; settings: similar to healthy T cells
Method in brief: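 Primary BM aspirates from leukemia patients (Cohort III, n=281 total), with T-PLL samples tested as enriched CD8+ cells, were exposed to the drug panel. The endpoint was CellTiter-Glo luminescent viability. Luminescence was fitted to dose–response curves, from which a drug sensitivity score (DSS) was calculated. Comparison was against bead-enriched healthy BM CD3+ cells.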

[5] = system: CD19+/B cells; experiment: High throughput no-wash flow cytometry; format: cell-based, human; settings: for sensitivity compared to other cell types, in words: B cells, three healthy PB samples, 71-drug screen
[6] = system: CD56+/NK cells; experiment: HTFC drug sensitivity assay, NK cells; format: cell-based, human; settings: for sensitivity compared to other cell types, in words: NK cells, three healthy PB samples, 71-drug screen
Method in brief: as §1

[7] = system: CD34+CD38- cells (HSC); experiment: HTFC drug sensitivity assay, hematopoietic stem cells; format: cell-based, human; settings: CD34+CD38- cells from healthy donors (BM, n=2)
[8] = system: CD34+CD38+ cells (CPC/blast); experiment: HTFC drug sensitivity assay, progenitor/blast cells; format: cell-based; settings: Homo sapiens

Structure (SMILES): CC1(C)CCC(c2ccc(Cl)cc2)=C(CN2CCN(c3ccc(C(=O)NS(=O)(=O)c4ccc(N[C@H](CCN5CCOCC5)CSc5ccccc5)c(S(=O)(=O)C(F)(F)F)c4)cc3)CC2)C1 [navitoclax]
response of monocytes, in words [1]: resistant

Structure (SMILES): CC(C)C[C@H](NC(=O)[C@H](Cc1ccccc1)NC(=O)c1cnccn1)B(O)O [bortezomib]
ex vivo response, in words [2]: resistant

Structure (SMILES): COc1ncc(-c2ccc3nccc(-c4ccnnc4)c3c2)cc1NS(=O)(=O)c1ccc(F)cc1F [omipalisib]
sensitivity, in words ([3]; T-cell subsets, Cohort I samples): insensitive
effect on CD3+ cell count, in words ([3]; at concentrations of 10 and 100 nM): increase
response (DSS), in words [4]: no response

Structure (SMILES): C[C@@H]1C[C@H]2[C@@H]3CCC4=CC(=O)C=C[C@]4(C)[C@@]3(F)[C@@H](O)C[C@]2(C)[C@@]1(O)C(=O)CO [dexamethasone]
sensitivity compared to other cell types, in words [5]: higher sensitivity
effect on cell count, in words ([5]; CD19+ cells, Cohort I samples): depleted
effect on cell count, in words ([6]; CD56+ cells, Cohort I samples): depleted
sensitivity compared to other cell types, in words [6]: higher sensitivity
effect on CD14+ cell count, in words ([1]; Cohort I samples): dose-dependent increase
response of monocytes, in words [1]: resistant

Structure (SMILES): CC1(C)CCC(CN2CCN(c3ccc(C(=O)NS(=O)(=O)c4ccc(NCC5CCOCC5)c([N+](=O)[O-])c4)c(Oc4cnc5[nH]ccc5c4)c3)CC2)=C(c2ccc(Cl)cc2)C1 [venetoclax]
sensitivity compared to other cell types, in words [5]: higher sensitivity
sensitivity compared to other cell types, in words [6]: higher sensitivity
response of monocytes, in words [1]: resistant

IC50 [8]: 16 nM
Structure (SMILES): CO[C@@H]1[C@H](N(C)C(=O)c2ccccc2)C[C@H]2O[C@]1(C)n1c3ccccc3c3c4c(c5c6ccccc6n2c5c31)C(=O)NC4 [midostaurin]
sensitivity compared to other cell types, in words [5]: higher sensitivity
sensitivity compared to other cell types, in words [6]: higher sensitivity
sensitivity, in words [7]: insensitive; also recorded: no effect

Structure (SMILES): Cc1nc(Nc2ncc(C(=O)Nc3c(C)cccc3Cl)s2)cc(N2CCN(CCO)CC2)n1 [dasatinib]
drug response profile (DSS clustering), in words ([1]; monocytes, three healthy PB samples, 71-drug screen): selective sensitivity
